The record followed here is ChEMBL document CHEMBL1135750, “Phenoxyphenyl sulfone N-formylhydroxylamines (retrohydroxamates) as potent, selective, orally bioavailable matrix metalloproteinase inhibitors” (J Med Chem, 2002).

Data set [1] concerns THP-1. Description: Selective inhibition of the cellular TNF alpha release from LPS-stimulated THP-1 cells. Format: functional, cell-based. Conditions: Homo sapiens.
The target of data set [2] is T1, Matrilysin (Homo sapiens, UniProt P09237).
T1 sequence (P09237 whole entry): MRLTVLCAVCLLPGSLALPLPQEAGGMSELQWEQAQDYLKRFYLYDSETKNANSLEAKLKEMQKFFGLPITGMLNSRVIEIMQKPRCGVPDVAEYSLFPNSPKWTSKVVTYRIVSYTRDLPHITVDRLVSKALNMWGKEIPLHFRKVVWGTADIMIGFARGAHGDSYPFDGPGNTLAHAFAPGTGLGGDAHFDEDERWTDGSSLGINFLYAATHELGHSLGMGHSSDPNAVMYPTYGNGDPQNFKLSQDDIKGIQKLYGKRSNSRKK
Description: Inhibition of Matrix metalloprotease-7 (MMP-7) in fluorimetric assay.

Data set [3] concerns the target Neutrophil collagenase (Homo sapiens, UniProt P22894). Description: Inhibition of Matrix metalloprotease-8 (MMP-8) in fluorimetric assay.
Data set [4] has as its target Stromelysin-1 (Homo sapiens, UniProt P08254). As to the kind of experiment: Inhibition of Matrix metalloprotease-3 (MMP-3) in fluorimetric assay.
The target in data set [5] is Matrix metalloproteinase-9 (Homo sapiens, UniProt P14780). Description: In vitro selective inhibition against Matrix metalloprotease-9 (MMP-9) using fluorimetric assay.
Sequence of Matrix metalloproteinase-9 (P14780 whole entry): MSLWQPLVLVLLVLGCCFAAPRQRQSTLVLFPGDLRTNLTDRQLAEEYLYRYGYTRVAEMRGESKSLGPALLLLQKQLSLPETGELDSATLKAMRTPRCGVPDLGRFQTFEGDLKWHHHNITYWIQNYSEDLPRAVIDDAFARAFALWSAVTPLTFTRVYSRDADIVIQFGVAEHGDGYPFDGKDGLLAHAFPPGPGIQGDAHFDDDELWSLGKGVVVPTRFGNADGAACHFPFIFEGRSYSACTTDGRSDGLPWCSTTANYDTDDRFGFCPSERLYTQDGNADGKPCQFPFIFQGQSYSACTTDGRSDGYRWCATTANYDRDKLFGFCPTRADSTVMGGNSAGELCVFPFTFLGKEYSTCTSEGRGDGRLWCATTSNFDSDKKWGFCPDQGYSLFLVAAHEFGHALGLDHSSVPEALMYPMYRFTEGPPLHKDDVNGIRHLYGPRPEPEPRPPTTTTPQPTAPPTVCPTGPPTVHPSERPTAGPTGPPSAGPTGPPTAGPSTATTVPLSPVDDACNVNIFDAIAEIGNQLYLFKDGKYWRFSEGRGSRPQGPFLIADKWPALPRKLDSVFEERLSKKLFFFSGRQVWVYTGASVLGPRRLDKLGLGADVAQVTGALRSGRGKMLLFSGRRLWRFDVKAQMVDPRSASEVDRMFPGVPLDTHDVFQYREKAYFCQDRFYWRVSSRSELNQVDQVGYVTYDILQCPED
Data set [6] concerns the target T2, Interstitial collagenase (Homo sapiens, UniProt P03956).
T2 sequence (P03956 whole entry): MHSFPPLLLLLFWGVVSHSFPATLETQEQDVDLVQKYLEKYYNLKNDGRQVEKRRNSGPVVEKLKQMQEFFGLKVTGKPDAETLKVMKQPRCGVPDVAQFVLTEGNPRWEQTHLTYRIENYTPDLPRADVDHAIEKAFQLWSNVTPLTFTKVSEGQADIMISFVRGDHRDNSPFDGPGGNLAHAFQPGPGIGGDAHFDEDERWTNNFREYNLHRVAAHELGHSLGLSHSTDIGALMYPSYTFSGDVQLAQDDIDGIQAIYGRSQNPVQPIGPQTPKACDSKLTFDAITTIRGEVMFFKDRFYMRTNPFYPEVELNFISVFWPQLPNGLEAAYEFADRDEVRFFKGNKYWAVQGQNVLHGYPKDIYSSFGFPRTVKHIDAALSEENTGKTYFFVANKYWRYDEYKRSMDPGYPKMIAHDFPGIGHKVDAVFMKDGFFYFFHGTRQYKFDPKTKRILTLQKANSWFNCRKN
As to the kind of experiment: In vitro selective inhibition against matrix metalloprotease-1 (MMP-1) using a fluorimetric assay.

Data set [7] addresses 72 kDa type IV collagenase (Homo sapiens, UniProt P08253). As to the kind of experiment: In vitro selective inhibition against matrix metalloprotease-2 (MMP-2) using fluorimetric assay.
Data set [8] addresses Collagenase 3 (Homo sapiens, UniProt P45452).
Data set [9] can be described thus: Half life measured as t1/2 in hours after iv administration in cynomolgus monkey. The data set is classed as ADME, organism-based, Macaca fascicularis. Conditions: in vivo.
Data set [10] is described as follows: AUC in monkey. The data set is classed as ADME. The arrangement: concentration or dose not given beside the values. Conditions: simiiformes, plasma.
Data set [11] in a line: Area under the curve (AUC) after 3 mg/kg peroral administration in cynomolgus monkey. Format: ADME, organism-based, Macaca fascicularis. The arrangement: dose 3 mg/kg, route oral. Conditions: in vivo, po. Put shortly:
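Single oral dose of 3 mpk in cynomolgus monkeys, two animals per compound. Oral exposure is reported as AUC in μM·h.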

The IC50 is the point on the concentration scale where inhibition reaches its midpoint. The term half-life denotes the time needed for the level to fall by half in the phase considered. Usually AUC stands for concentration integrated over time.

Sequence of 72 kDa type IV collagenase (P08253 whole entry): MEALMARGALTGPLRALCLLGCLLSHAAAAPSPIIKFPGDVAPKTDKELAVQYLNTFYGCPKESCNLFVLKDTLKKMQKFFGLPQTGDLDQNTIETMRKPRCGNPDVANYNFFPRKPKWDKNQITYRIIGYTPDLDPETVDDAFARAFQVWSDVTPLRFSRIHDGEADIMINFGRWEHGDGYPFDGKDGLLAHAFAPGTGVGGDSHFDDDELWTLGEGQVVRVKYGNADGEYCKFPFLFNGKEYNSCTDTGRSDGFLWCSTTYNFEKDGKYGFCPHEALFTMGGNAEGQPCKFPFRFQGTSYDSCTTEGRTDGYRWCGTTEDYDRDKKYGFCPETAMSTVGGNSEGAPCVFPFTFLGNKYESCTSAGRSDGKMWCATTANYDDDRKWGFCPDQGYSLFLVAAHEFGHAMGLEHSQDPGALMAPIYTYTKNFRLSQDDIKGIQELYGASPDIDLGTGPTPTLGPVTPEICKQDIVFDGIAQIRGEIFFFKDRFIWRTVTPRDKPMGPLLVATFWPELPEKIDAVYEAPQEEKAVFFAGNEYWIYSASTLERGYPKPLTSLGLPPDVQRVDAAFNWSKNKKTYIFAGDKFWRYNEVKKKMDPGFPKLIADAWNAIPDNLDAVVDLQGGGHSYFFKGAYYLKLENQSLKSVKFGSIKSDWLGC
Sequence of Neutrophil collagenase (P22894 whole entry): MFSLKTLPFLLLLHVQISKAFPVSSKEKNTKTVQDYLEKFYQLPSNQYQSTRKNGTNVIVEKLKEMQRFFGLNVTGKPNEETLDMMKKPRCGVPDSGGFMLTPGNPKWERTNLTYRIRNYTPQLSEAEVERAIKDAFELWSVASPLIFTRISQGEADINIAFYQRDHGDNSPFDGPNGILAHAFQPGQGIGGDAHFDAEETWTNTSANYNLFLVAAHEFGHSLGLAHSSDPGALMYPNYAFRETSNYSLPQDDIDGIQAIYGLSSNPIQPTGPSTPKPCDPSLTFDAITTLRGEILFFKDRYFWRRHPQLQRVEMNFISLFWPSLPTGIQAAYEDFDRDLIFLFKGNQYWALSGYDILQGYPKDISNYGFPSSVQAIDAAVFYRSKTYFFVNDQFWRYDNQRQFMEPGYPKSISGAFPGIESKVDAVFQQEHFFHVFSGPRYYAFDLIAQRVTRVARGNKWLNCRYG
Sequence of Stromelysin-1 (P08254 whole entry): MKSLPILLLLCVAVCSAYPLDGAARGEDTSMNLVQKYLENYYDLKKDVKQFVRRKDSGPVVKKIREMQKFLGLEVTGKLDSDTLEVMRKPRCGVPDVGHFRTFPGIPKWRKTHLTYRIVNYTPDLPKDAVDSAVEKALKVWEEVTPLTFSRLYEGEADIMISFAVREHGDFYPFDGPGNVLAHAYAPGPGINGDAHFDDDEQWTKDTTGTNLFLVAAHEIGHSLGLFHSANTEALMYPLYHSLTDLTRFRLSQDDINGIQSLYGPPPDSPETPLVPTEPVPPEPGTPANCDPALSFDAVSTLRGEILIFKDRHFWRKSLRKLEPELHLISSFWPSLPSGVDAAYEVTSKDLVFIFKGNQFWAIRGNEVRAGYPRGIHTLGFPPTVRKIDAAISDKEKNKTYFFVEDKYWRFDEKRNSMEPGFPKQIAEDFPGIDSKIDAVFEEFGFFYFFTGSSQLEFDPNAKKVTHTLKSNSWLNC

As for `CC1(C)SCCN(S(=O)(=O)c2ccc(Oc3ccncc3)cc2)[C@H]1C(=O)NO` [PRINOMASTAT], the IC50 in data set [1] turned out to be 8.6 µM; in data set [2] it was 0.072 µM; in data set [3], 0.54 nM.

Regarding `CNC(=O)[C@@H](NC(=O)[C@H](CC(C)C)[C@H](O)C(=O)NO)C(C)(C)C`, the IC50 in [1] was determined as 2.1 µM.

As for `CC1(C)OC[C@H]([C@@H](CS(=O)(=O)c2ccc(Oc3ccc(OC(F)(F)F)cc3)cc2)N(O)C=O)O1` (stereo in doubt), the IC50 in data set [4] was 12 nM; in data set [1], more than 50 µM; in data set [5], 0.5 nM; in data set [2] it was 11 µM; in data set [6], 8.9 µM; in data set [7] it was 0.78 nM. The concentration for half-maximal inhibition (IC50) was found to be 5 nM in [3] and 3.3 nM in data set [8].

For the molecule `C[C@@H]1OC(C)(C)OC1[C@@H](CS(=O)(=O)c1ccc(Oc2ccc(OC(F)(F)F)cc2)cc1)N(O)C=O` (stereo partly specified), in data set [9], the half-life was 1170 min. The half-inhibitory concentration (IC50) in [5] is 1.1 nM; in [6], more than 50 µM; in data set [7] it was 1.9 nM. The area under the curve (AUC) in data set [10] was found to be 21 µM·h.

In data set [9], `CC1(C)NC(=O)N(CC(CS(=O)(=O)c2ccc(Oc3ccc(Cl)cc3)cc2)N(O)C=O)C1=O` (stereo unspecified) had a half-life of 336 min. Also, the IC50 was found to be 0.96 nM in [5], 0.09 µM in [6] and 0.32 nM in [7]. The same molecule gave an AUC in data set [10] of 17 µM·h.

In the case of `O=CN(O)C(CS(=O)(=O)c1ccc(Oc2ccc(OC(F)(F)F)cc2)cc1)C(CO)CO` (stereo unspecified), the half-life in [9] was 114 min. Further, the IC50 in data set [5] was 0.49 nM; in data set [6], more than 50 µM; in data set [7], 2.8 nM. The same molecule returned an area under the curve (AUC) in data set [10] of 8 µM·h.

Take `O=CN(O)C(CS(=O)(=O)c1ccc(Oc2ccc(OC(F)(F)F)cc2)cc1)C1CCC2(CC1)OCCO2` (stereo unspecified): the IC50 in data set [5] was 2 nM; in data set [6], more than 50 µM; in data set [7], 0.42 nM. Also, the AUC in data set [11] came out at 28 µM·h.
